# Screening data as filed in PubChem BioAssay.
# T cruzi growth-1 – T. cruzi intracellular proliferation inhibitors, primary screen, cell-based, beta-gal Tulahuen parasites, NIH3T3 host, luminescence | AID 624255, 2012 | T. cruzi beta-gal in NIH3T3, GalScreen luminescence, 90 h | inhibition, % at 8.34 µM | hit rate 5.9% among 77,000;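 active = mean inhibition above about 93%, with at least 55% of replicates each passing it, limit read from the data, passing the limit was not always enough; inconclusive = only one of those two conditions holds; inactive = neither condition holds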
# KDM4C inh – inhibitors of GASC-1 (KDM4C) histone demethylase, primary screen, biochemical, single concentration HTS. Lysine-specific demethylase 4C (Homo sapiens), Q9H3R0. GST-KDM4C 2-372, H3K9me3 peptide, LANCE TR-FRET. inhibition, % at 12.5 µM. hit rate 0.15% among 96,000. AID 720574, 2013;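 active = mean replicate inhibition above about 25%, with at least 55% of replicates also reaching it, limit read from the data, passing the limit was not always enough; inconclusive = only one of those two conditions met; inactive = neither condition met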
# Target sequence (Q9H3R0 2-372 limits assumed): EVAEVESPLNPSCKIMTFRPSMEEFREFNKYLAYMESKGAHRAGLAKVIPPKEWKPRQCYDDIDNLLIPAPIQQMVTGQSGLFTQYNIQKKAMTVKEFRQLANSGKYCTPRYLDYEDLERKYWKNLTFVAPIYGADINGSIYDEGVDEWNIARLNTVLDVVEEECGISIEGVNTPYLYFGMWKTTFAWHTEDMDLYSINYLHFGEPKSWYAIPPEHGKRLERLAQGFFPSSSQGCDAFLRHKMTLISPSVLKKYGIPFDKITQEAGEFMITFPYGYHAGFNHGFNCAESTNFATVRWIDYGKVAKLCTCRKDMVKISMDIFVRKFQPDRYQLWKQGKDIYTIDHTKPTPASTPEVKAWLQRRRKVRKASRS
#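 Test system: N-terminal GST-fused human GASC-1 (KDM4C) fragment, residues 2-372; quantity: GASC-1 enzyme at 10 nM final in reaction; dosing: single dose; schedule: 30 min demethylation and 1 h detection at room temperature; signal: LANCE TR-FRET, excitation 340 nm, emissions 618 and 671 nm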
# IDH1 R132H inh – inhibitors of IDH1 R132H reductase, primary screen, biochemical, plate reader, single point; diaphorase/resazurin fluorescence, 60 min; inhibition, % at 10 µM; hit rate 0.18% among 70,000; AID 624101, 2012; in the data active = inhibition above about 34%; inconclusive = no clear call, values can overlap the other calls; inactive = below about 11%;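 note: 0% = DMSO and 100% = no enzyme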
# Pf Dd2 growth – P. falciparum Dd2 growth inhibitors, primary screen, SYBR Green fluorescence, single dose replicates. hit rate 2.3% among 94,000. 72 h; stronger effect = lower value. activity change, % at 10 µM; in the data active = activity change below about -80%; inconclusive = no clear call, values can overlap the other calls
# T cruzi growth-2 – T. cruzi intracellular proliferation inhibitors, confirmation, cell-based, NIH3T3 host, beta-gal parasite, luminescence, cherry-pick; shares compounds with T cruzi growth-1; T. cruzi beta-gal in NIH3T3, GalScreen luminescence, 90 h; inhibition, % at 8.35 µM; hit rate 72% among 5,600; AID 651739, 2012;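 active = mean replicate inhibition above about 95% and at least 55% of replicates individually reaching it, limit read from the data; inconclusive = only one of the two criteria is met; inactive = neither criterion is met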
# T cruzi growth-3 – inhibitors of intracellular T. cruzi replication, confirmation, NIH3T3 host cells, beta-gal parasites, cherry-pick, set 2 | hit rate 21% among 5,600 | shares compounds with T cruzi growth-1 | inhibition, % at 2.09 µM | T. cruzi beta-gal in NIH3T3, GalScreen luminescence, 90 h;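 active = mean inhibition above about 95%, with at least 55% of replicates also reaching it, limit read from the data; inconclusive = meets just one of the two conditions; inactive = meets neither condition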;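 note: plate controls were neutral control median for no effect and positive control median for full effect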
# NIH3T3 tox – cytotoxicity in mouse NIH/3T3 fibroblasts, confirmation, cytotoxicity control for T. cruzi proliferation inhibitor project, cell-based, cherry-pick, single point; shares compounds with T cruzi growth-1; NIH/3T3 viability, CellTiter-Glo ATP luminescence, 90 h; cytotoxicity (signal decrease), % at 8.35 µM; hit rate 14% among 5,600;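 active = mean signal decrease across replicates above about 35% based on untreated-well scatter, with enough replicates individually passing, limit read from the data; inconclusive = no rule stated though some were filed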;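 note: 0% = median of neutral control wells and 100% = median of positive control wells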
# 3T3 cytotox 2 – NIH/3T3 fibroblast cytotoxicity, confirmation, cytotoxicity control, cell-based, cherry-pick, single point, set 2 | inhibition, % at 24.9 µM | hit rate 56% among 5,600 | shares compounds with T cruzi growth-1 | NIH/3T3 viability, CellTiter-Glo ATP luminescence, 90 h;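 active = mean loss of cell viability signal at or above a set limit, and enough replicates individually reaching it; inconclusive = meets only the mean limit or only the replicate share; inactive = meets neither condition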;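 note: 0% = median of neutral control wells and 100% = median of positive control wells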
# * = called active by the depositor; ? = inconclusive; · = not tested or not shown. In the library only some 5.8% were active in any assay of this set; here they are far more common.
SMILES,T cruzi growth-1,KDM4C inh,IDH1 R132H inh,Pf Dd2 growth,T cruzi growth-2,T cruzi growth-3,NIH3T3 tox,3T3 cytotox 2
COc1ccc(S(=O)(=O)N2CCCCN3[C@H](C2)[C@H](c2ccc(C#CC4CC4)cc2)[C@@H]3CO)cc1,124*,0,·,16,106*,73,15,-11
O=C(Nc1ccc(Cl)cc1)N1C[C@H]2[C@@H](c3ccccc31)[C@H](CO)N2CC1CCCC1,31,-1,·,-35,·,·,·,·
COc1ccc(-c2nnc(SCc3nc4ccccc4c(=O)[nH]3)n2C)cc1,·,·,0,·,·,·,·,·
CC(C)NC(=O)Nc1ccc2c(c1)C(=O)N([C@@H](C)CO)C[C@@H](C)[C@@H](CN(C)C(=O)Nc1ccc(C(F)(F)F)cc1)OCCCC[C@@H](C)O2,94,-1,2,-76,·,·,·,·
O=S(=O)(NC1c2cccc3cccc(c23)C1Sc1nnnn1-c1ccccc1)c1ccccc1 (stereo unspecified),·,·,0,·,·,·,·,·
CC(C)n1c2ccccc2c2nnc(SCC(=O)N3c4ccccc4Sc4ccccc43)nc21,·,·,0,·,·,·,·,·
C[C@@H]1CN([C@@H](C)CO)C(=O)c2c(c3ccccc3n2C)-c2ccccc2CO[C@H]1CN(C)C(=O)Nc1ccc2c(c1)OCO2,105*,1,·,-82*,85,33,13,15
CC(C)N(Cc1nc(-c2ccccc2Cl)no1)S(=O)(=O)c1ccc([N+](=O)[O-])cc1,·,·,0,·,·,·,·,·
C[C@@H]1CN([C@H](C)CO)C(=O)c2cc(NC(=O)Nc3ccc(F)cc3)ccc2O[C@@H]1CN(C)Cc1ccc(-c2ccccc2)cc1,?,1,0,7,95*,89,111*,106*
Cc1ccc(-c2ccc3c(c2)O[C@H](CN(C)Cc2ccccn2)[C@@H](C)CN([C@@H](C)CO)S3(=O)=O)cc1,117*,1,·,-55,103*,68,83*,104*
COc1ccc(S(=O)(=O)Nc2ccc3c(c2)CC(=O)N([C@H](C)CO)C[C@H](C)[C@@H](CN(C)S(=O)(=O)c2ccc(OC)cc2)O3)cc1,9,7,-3,-49,·,·,·,·
COc1ccc(S(=O)(=O)Nc2ccc3c(c2)C(=O)N([C@H](C)CO)C[C@H](C)[C@H](CN(C)Cc2ccc4c(c2)OCO4)OCCCC[C@H](C)O3)cc1,?,1,·,-73,103*,?,6,105*
Cc1ccc(S(=O)(=O)Nc2ccc3c(c2)C(=O)N([C@@H](C)CO)C[C@@H](C)[C@@H](CN(C)S(=O)(=O)c2ccc(Cl)cc2)OCCCC[C@H](C)O3)cc1,133*,0,0,-86*,107*,109*,-36,2
COc1ccc(CNC(=O)C[C@H]2C[C@H]3c4cc(N(C)C)ccc4O[C@H]3[C@H](CO)O2)cc1,-45,19,-1,-45,·,·,·,·
CCc1ccccc1N(CC(=O)NC)S(C)(=O)=O,·,·,0,·,·,·,·,·
CC(C)NC(=O)Nc1ccc2c(c1)CC(=O)N([C@@H](C)CO)C[C@@H](C)[C@H](CN(C)Cc1ccc(Oc3ccccc3)cc1)O2,101*,3,0,?,107*,42,30,104*
C[C@H](O)C#Cc1ccc([C@H]2[C@@H](CO)N3CCCCN(S(=O)(=O)c4ccccc4)C[C@H]23)cc1,19,0,·,-17,·,·,·,·
